The text below walks through data of ChEMBL document CHEMBL1134691, “3-Phenyl-5-acyloxymethyl-2H,5H-furan-2-ones: synthesis and biological activity of a novel group of potential antifungal drugs” (2001).

Molecules are shown by their SMILES. In brackets after ≈: the same amount, converted by molar mass.

In assay [1] the test system is Nakaseomyces glabratus. Kind of assay: Inhibition of Candida glabrata 20/I growth for 48 hours in vitro. It counts as functional. Summed up: (§1)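 NCCLS M27-A broth microdilution in RPMI 1640 with L-glutamine and 0.165 M MOPS, pH 7.0. Isolates kept on Sabouraud dextrose agar. Inoculum 5 × 10^3 cfu/mL final. Compounds were diluted in DMSO (≤2% final) and tested in 2-fold dilutions of 1000–0.24 µmol/L. Incubation at 35 °C, OD540 read at 24 and 48 h. MIC = 80% growth inhibition versus control; assays run twice in duplicate.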

The subject of assay [2] is Candida albicans. Description: Inhibition of Candida albicans ATCC 90028 for 24 hours in vitro. It counts as functional. A digest of the protocol: as §1
Assay [3] relates to Aspergillus fumigatus. Description: Inhibition of Aspergillus fumigatus 231 growth for 24 hours in vitro. It counts as functional. A digest of the protocol:
(§2)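 Filamentous isolates tested by microdilution per NCCLS M27-A in RPMI 1640 plus L-glutamine, buffered with 0.165 M MOPS to pH 7.0. Final inoculum 5 × 10^3 cfu/mL. Compounds in DMSO (final ≤2%), 2-fold series over 1000–0.24 µmol/L. Plates held at 35 °C and read visually after 24 and 48 h. MIC taken as 80% inhibition of control growth; determined twice in duplicate.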

Assay [4] deals with Clavispora lusitaniae. Description: Inhibition of Candida lusitaniae 2446/I growth for 48 hours in vitro. It counts as functional. A digest of the protocol:
as §1

Assay [5] deals with Lichtheimia corymbifera. Kind of assay: In vitro inhibition of Absidia corymbifera 272 growth for 48 hours. It counts as functional. Summed up: as §2
Assay [6] deals with Nakaseomyces glabratus. Kind of assay: Inhibition of Candida glabrata 20/I growth for 24 hours in vitro. It counts as functional. A digest of the protocol: as §1
Assay [7] deals with Candida parapsilosis. Description: Inhibition of Candida parapsilosis ATCC 22019 growth for 24 hours in vitro. It counts as functional. A digest of the protocol:
as §1

Assay [8] relates to Lichtheimia corymbifera. Description: In vitro inhibition of Absidia corymbifera 272 growth for 24 hours. It counts as functional. Summed up:
as §2

The nature of assay [9]: Inhibition of Trichophyton mentagrophytes 445 growth for 120 hours in vitro. Type of assay: functional, Arthroderma benhamiae. Summed up: (§3)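 Dermatophyte grown in MOPS-buffered (0.165 M, pH 7.0) RPMI 1640 containing L-glutamine, in an M27-A microdilution format. Inoculum 5 × 10^3 cfu/mL final. Compounds from DMSO stocks (≤2% final), 2-fold dilutions 1000–0.24 µmol/L. Incubated at 35 °C, growth judged visually at 72 and 120 h. MIC endpoint is 80% inhibition relative to control; measured twice in duplicate.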

Assay [10] can be described thus: Inhibition of Trichophyton mentagrophytes 445 growth for 72 hours in vitro. It counts as functional, Arthroderma benhamiae. A digest of the protocol: as §3
The test system of assay [11] is Trichosporon beigelii. Kind of assay: Inhibition of Trichosporon beigelli 1188 for 48 hours in vitro. It counts as functional. Summed up:
(§4)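 Microdilution following NCCLS M27-A. Medium: RPMI 1640 with L-glutamine, 0.165 M MOPS, pH 7.0. Final inoculum 5 × 10^3 cfu/mL. Compounds dissolved in DMSO, final ≤2%, serially halved from 1000 to 0.24 µmol/L. Incubated at 35 °C and read at 24 and 48 h. MIC defined as 80% inhibition of control growth; run twice in duplicate.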

Assay [12] relates to Clavispora lusitaniae. Description: Inhibition of Candida lusitaniae 2446/I growth for 24 hours in vitro. Type of assay: functional. Summed up: as §1
Assay [13] deals with Candida albicans. Kind of assay: Inhibition of Candida albicans ATCC 90028 for 48 hours in vitro. Type of assay: functional. A digest of the protocol: as §1
Assay [14] deals with Pichia kudriavzevii. Description: Inhibition of Candida krusei ATCC 6258 growth for 48 hours in vitro. It counts as functional. Summed up: as §1
In assay [15] the test system is Aspergillus fumigatus. Kind of assay: Inhibition of Aspergillus fumigatus 231 growth for 48 hours in vitro. Type of assay: functional. Summed up: as §2
Assay [16] deals with Pichia kudriavzevii. Description: Inhibition of Candida krusei ATCC 6258 growth for 24 hours in vitro. Type of assay: functional. A digest of the protocol: as §1
Assay [17] concerns Candida tropicalis. Description: Inhibition of Candida tropicalis 156 growth for 24 hours in vitro. Type of assay: functional. A digest of the protocol: as §1
Assay [18] deals with Pichia kudriavzevii. Kind of assay: Inhibition of Candida krusei E28 growth for 24 hours in vitro. It counts as functional. Summed up:
as §1

Assay [19] has as its system Candida parapsilosis. Description: Inhibition of Candida parapsilosis ATCC 22019 growth for 48 hours in vitro. Type of assay: functional. A digest of the protocol: as §1
The test system of assay [20] is Trichosporon beigelii. Description: Inhibition of Trichosporon beigelli 1188 for 24 hours in vitro. Type of assay: functional. Summed up: as §4
Assay [21] relates to Candida tropicalis. Description: Inhibition of Candida tropicalis 156 growth for 48 hours in vitro. Type of assay: functional. A digest of the protocol: as §1
The test system of assay [22] is Candida albicans. Kind of assay: Inhibition of Candida albicans ATCC 44859 growth for 48 hours in vitro. Type of assay: functional. Summed up:
as §1

For assay [23], the system named is Pichia kudriavzevii. Kind of assay: Inhibition of Candida krusei E28 growth for 48 hours in vitro. It counts as functional. A digest of the protocol:
as §1

Assay [24] relates to Candida albicans. Description: Inhibition of Candida albicans ATCC 44859 growth for 24 hours in vitro. It counts as functional. A digest of the protocol:
as §1

The mark [25] stands for this setting: Nakaseomyces glabratus, 48 h, read-out: MIC.
The mark [26] stands for this setting: Candida albicans, ATCC 90028, 24 h, read-out: MIC.
Setting [27] is: Aspergillus fumigatus, 24 h, read-out: MIC.
Setting [28] is: Clavispora lusitaniae, 48 h, read-out: MIC.
[29] abbreviates: Lichtheimia corymbifera, 48 h, read-out: MIC.
Setting [30] is: Nakaseomyces glabratus, 24 h, read-out: MIC.
The mark [31] stands for this setting: Lodderomyces parapsilosis, ATCC 22019, 24 h, read-out: MIC.
Setting [32] is: Lichtheimia corymbifera, 24 h, read-out: MIC.
The mark [33] stands for this setting: Trichophyton benhamiae, 120 h, read-out: MIC.
[34] abbreviates: Trichophyton benhamiae, 72 h, read-out: MIC.
[35] abbreviates: Trichosporon beigelii, 48 h, read-out: MIC.
The mark [36] stands for this setting: Clavispora lusitaniae, 24 h, read-out: MIC.
Where [37] appears, read: Candida albicans, ATCC 90028, 48 h, read-out: MIC.
Where [38] appears, read: Pichia kudriavzevii, ATCC 6258, 48 h, read-out: MIC.
[39] abbreviates: Aspergillus fumigatus, 48 h, read-out: MIC.
The mark [40] stands for this setting: Pichia kudriavzevii, ATCC 6258, 24 h, read-out: MIC.
Setting [41] is: Candida tropicalis, 24 h, read-out: MIC.
The mark [42] stands for this setting: Pichia kudriavzevii, 24 h, read-out: MIC.
[43] abbreviates: Lodderomyces parapsilosis, ATCC 22019, 48 h, read-out: MIC.
[44] abbreviates: Trichosporon beigelii, 24 h, read-out: MIC.
[45] abbreviates: Candida tropicalis, 48 h, read-out: MIC.
Setting [46] is: Candida albicans, ATCC 44859, 48 h, read-out: MIC.
Setting [47] is: Pichia kudriavzevii, 48 h, read-out: MIC.
The mark [48] stands for this setting: Candida albicans, ATCC 44859, 24 h, read-out: MIC.

As to `CC(C)(C)C(=O)OCC1C=C(c2ccc(Cl)c(Cl)c2)C(=O)O1` (stereo in doubt; 2c), the MIC in the assay on Nakaseomyces glabratus [1] was 0.98 uM l-1; with Candida albicans [2], 1.95 uM l-1; in the assay with Aspergillus fumigatus [3] it was 1.95 uM l-1; in the assay on Clavispora lusitaniae [4], 3.91 uM l-1; against Lichtheimia corymbifera [5] it was 15.63 uM l-1; against Nakaseomyces glabratus [6], 0.49 µM (≈ 0.168 µg/mL). For the same molecule, the MIC against Candida parapsilosis [7] is given as 3.91 uM l-1; in the assay on Lichtheimia corymbifera [8] it was 7.81 uM l-1; in [9], 0.49 uM l-1; in assay [10] it was 0.24 uM l-1; in the assay on Trichosporon beigelii [11], 7.81 uM l-1; with Clavispora lusitaniae [12], 1.95 uM l-1. Moreover, the MIC against Candida albicans [13] is 1.95 µM (≈ 0.669 µg/mL); in the assay with Pichia kudriavzevii [14], 31.25 uM l-1; against Aspergillus fumigatus [15] it was 3.91 uM l-1; in the assay on Pichia kudriavzevii [16] it was 7.81 uM l-1; in the assay with Candida tropicalis [17] it was 3.91 uM l-1; in the assay on Pichia kudriavzevii [18], 3.91 uM l-1. Also, the MIC is 3.91 uM l-1 in the assay on Candida parapsilosis [19]; 1.95 uM l-1 against Trichosporon beigelii [20]; 7.81 uM l-1 against Candida tropicalis [21]; 1.95 uM l-1 against Candida albicans [22]; 7.81 uM l-1 in the assay with Pichia kudriavzevii [23]; 0.49 µM (≈ 0.168 µg/mL) in the assay on Candida albicans [24].

Take `OC(Cn1cncn1)(Cn1cncn1)c1ccc(F)cc1F` [FLUCONAZOLE]: the MIC is 16 µM (≈ 4.9 µg/mL) in the assay on Nakaseomyces glabratus [1] (setting [25]); 0.25 µM (≈ 0.0766 µg/mL) in the assay on Candida albicans [2] (setting [26]); greater than 128 µM with Aspergillus fumigatus [3] (setting [27]); 1 µM (≈ 0.306 µg/mL) with Clavispora lusitaniae [4] (setting [28]); greater than 128 µM in the assay with Lichtheimia corymbifera [5] (setting [29]); 4 µM (≈ 1.23 µg/mL) in the assay on Nakaseomyces glabratus [6] (setting [30]). Moreover, the MIC was 2 µM (≈ 0.613 µg/mL) with Candida parapsilosis [7] (setting [31]); greater than 128 µM with Lichtheimia corymbifera [8] (setting [32]); 16 µM (≈ 4.9 µg/mL) in [9] (setting [33]); 8 µM (≈ 2.45 µg/mL) in assay [10] (setting [34]); 2 µM (≈ 0.613 µg/mL) in the assay on Trichosporon beigelii [11] (setting [35]); 1 µM (≈ 0.306 µg/mL) in the assay on Clavispora lusitaniae [12] (setting [36]). The MIC with Candida albicans [13] (setting [37]) is 1 µM (≈ 0.306 µg/mL); in the assay with Pichia kudriavzevii [14] (setting [38]), 64 µM (≈ 19.6 µg/mL); in the assay on Aspergillus fumigatus [15] (setting [39]), greater than 128 µM; in the assay with Pichia kudriavzevii [16] (setting [40]), 32 µM (≈ 9.8 µg/mL); in the assay on Candida tropicalis [17] (setting [41]), 0.5 µM (≈ 0.153 µg/mL); with Pichia kudriavzevii [18] (setting [42]) it was 16 µM (≈ 4.9 µg/mL). The MIC was 4 µM (≈ 1.23 µg/mL) in the assay on Candida parapsilosis [19] (setting [43]); 1 µM (≈ 0.306 µg/mL) in the assay on Trichosporon beigelii [20] (setting [44]); greater than 128 µM with Candida tropicalis [21] (setting [45]); 0.5 µM (≈ 0.153 µg/mL) with Candida albicans [22] (setting [46]); 32 µM (≈ 9.8 µg/mL) with Pichia kudriavzevii [23] (setting [47]); 0.25 µM (≈ 0.0766 µg/mL) with Candida albicans [24] (setting [48]).

For `COc1ccc(C2=CC(COC(=O)C(C)(C)C)OC2=O)cc1` (configuration not stated), the MIC with Nakaseomyces glabratus [1] (setting [25]) amounted to 31.2 µM (≈ 9.51 µg/mL); in the assay on Candida albicans [2] (setting [26]) it was 31.2 µM (≈ 9.51 µg/mL); in the assay on Aspergillus fumigatus [3] (setting [27]), 7.81 µM (≈ 2.38 µg/mL); in the assay on Clavispora lusitaniae [4] (setting [28]) it was 31.2 µM (≈ 9.51 µg/mL); with Lichtheimia corymbifera [5] (setting [29]) it was 125 µM (≈ 38 µg/mL); in the assay with Nakaseomyces glabratus [6] (setting [30]), 31.2 µM (≈ 9.51 µg/mL). In addition, the MIC in the assay on Candida parapsilosis [7] (setting [31]) stood at 31.2 µM (≈ 9.51 µg/mL); in the assay on Lichtheimia corymbifera [8] (setting [32]) it was 62.5 µM (≈ 19 µg/mL); in [9] (setting [33]), 7.81 µM (≈ 2.38 µg/mL); in [10] (setting [34]), 7.81 µM (≈ 2.38 µg/mL); in the assay with Trichosporon beigelii [11] (setting [35]), 62.5 µM (≈ 19 µg/mL); with Clavispora lusitaniae [12] (setting [36]), 31.2 µM (≈ 9.51 µg/mL). The MIC in the assay on Candida albicans [13] (setting [37]) was found to be 31.2 µM (≈ 9.51 µg/mL); in the assay on Pichia kudriavzevii [14] (setting [38]), 62.5 µM (≈ 19 µg/mL); in the assay with Aspergillus fumigatus [15] (setting [39]), 31.2 µM (≈ 9.51 µg/mL); with Pichia kudriavzevii [16] (setting [40]), 62.5 µM (≈ 19 µg/mL); in the assay with Candida tropicalis [17] (setting [41]) it was 31.2 µM (≈ 9.51 µg/mL); with Pichia kudriavzevii [18] (setting [42]), 62.5 µM (≈ 19 µg/mL). In addition, the MIC in the assay with Candida parapsilosis [19] (setting [43]) was determined as 62.5 µM (≈ 19 µg/mL); in the assay on Trichosporon beigelii [20] (setting [44]), 62.5 µM (≈ 19 µg/mL); with Candida tropicalis [21] (setting [45]), 62.5 µM (≈ 19 µg/mL); in the assay on Candida albicans [22] (setting [46]), 15.6 µM (≈ 4.76 µg/mL); in the assay on Pichia kudriavzevii [23] (setting [47]), 125 µM (≈ 38 µg/mL); in the assay with Candida albicans [24] (setting [48]), 0.98 µM (≈ 0.298 µg/mL).
